# Experiments:
# [1] = tested on: Kidney; test: Drug concentration in male Lister Hooded pigmented rat kidney assessed as radioactivity per gram of tissue at 20 mg/kg administered as single dose via gastric gavage measured after 72 hrs by autoradiographic analysis; format: ADME, organism-based; parameters: dose 20 mg/kg, dosed compound name [14C]Sunitinib; conditions: in vivo, po
# [2] = tested on: Homo sapiens; test: Total drug recovery in human at 50 mg, po administered as single dose during 0 to 504 hrs by liquid scintillation counting; format: ADME, organism-based; parameters: dosed compound name [14C]Sunitinib; conditions: in vivo
# [3] = Drug recovery in urine of female Sprague-Dawley rat at 15 mg/kg, po administered as single dose during 0 to 72 hrs by liquid scintillation counting; format: ADME, organism-based; parameters: dose 15 mg/kg, dosed compound name [14C]Sunitinib, route oral; conditions: in vivo
# [4] = tested on: Rattus norvegicus; test: Drug recovery in cage residue of female Sprague-Dawley rat at 15 mg/kg, po administered as single dose during 0 to 72 hrs by liquid scintillation counting; format: ADME, organism-based; parameters: dose 15 mg/kg, dosed compound name [14C]Sunitinib, route oral; conditions: in vivo
# [5] = tested on: Lung; test: Drug concentration in female albino rat lung assessed as radioactivity per gram of tissue at 20 mg/kg administered as single dose via gastric gavage measured after 3 hrs by autoradiographic analysis; format: ADME, organism-based; parameters: dose 20 mg/kg, dosed compound name [14C]Sunitinib; conditions: in vivo, po
# How it was run: (§1)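 Sprague Dawley albino rats, ca 7-8 weeks old, dosed once by gastric gavage with [14C]sunitinib L-malate (15 mg freebase/kg, 100 µCi/kg). One male and one female killed by CO2 at 3, 6, 24, 72 and 168 h. Carcasses frozen in solid CO2/hexane, embedded and cut into 30 µm sagittal sections, then freeze-dried. Radioactivity quantified by whole-body autoradiography against standards by regression, background subtracted.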
# [6] = Drug concentration in male Lister Hooded pigmented rat testis assessed as radioactivity per gram of tissue at 20 mg/kg administered as single dose via gastric gavage measured after 24 hrs by autoradiographic analysis; format: ADME, organism-based; parameters: dose 20 mg/kg, dosed compound name [14C]Sunitinib; conditions: in vivo, po
# [7] = Drug concentration in male Lister Hooded pigmented rat pituitary gland assessed as radioactivity per gram of tissue at 20 mg/kg administered as single dose via gastric gavage measured after 24 hrs by autoradiographic analysis; format: ADME, organism-based; parameters: dose 20 mg/kg, dosed compound name [14C]Sunitinib; conditions: in vivo, po
# [8] = tested on: Small intestine; test: Drug concentration in male Lister Hooded pigmented rat small intestine assessed as radioactivity per gram of tissue at 20 mg/kg administered as single dose via gastric gavage measured after 24 hrs by autoradiographic analysis; format: ADME, organism-based; parameters: dose 20 mg/kg, dosed compound name [14C]Sunitinib; conditions: in vivo, po
# [9] = Drug concentration in male albino rat bladder assessed as radioactivity per gram of tissue at 20 mg/kg administered as single dose via gastric gavage measured after 6 hrs by autoradiographic analysis; format: ADME, organism-based, Urinary bladder; parameters: dose 20 mg/kg, dosed compound name [14C]Sunitinib; conditions: in vivo, po
# [10] = tested on: Pancreas; test: Drug concentration in male albino rat pancreas assessed as radioactivity per gram of tissue at 20 mg/kg administered as single dose via gastric gavage measured after 3 hrs by autoradiographic analysis; format: ADME, organism-based; parameters: dose 20 mg/kg, dosed compound name [14C]Sunitinib; conditions: in vivo, po
# [11] = Drug concentration in female albino rat skeletal muscle assessed as radioactivity per gram of tissue at 20 mg/kg administered as single dose via gastric gavage measured after 6 hrs by autoradiographic analysis; format: ADME, organism-based; parameters: dose 20 mg/kg, dosed compound name [14C]Sunitinib; conditions: in vivo, po
# [12] = tested on: Large intestine; test: Drug concentration in male Lister Hooded pigmented rat large intestine assessed as radioactivity per gram of tissue at 20 mg/kg administered as single dose via gastric gavage measured after 168 hrs by autoradiographic analysis; format: ADME, organism-based; parameters: dose 20 mg/kg, dosed compound name [14C]Sunitinib; conditions: in vivo, po
# [13] = tested on: Heart; test: Drug concentration in male Lister Hooded pigmented rat heart assessed as radioactivity per gram of tissue at 20 mg/kg administered as single dose via gastric gavage measured after 168 hrs by autoradiographic analysis; format: ADME, organism-based; parameters: dose 20 mg/kg, dosed compound name [14C]Sunitinib; conditions: in vivo, po
# [14] = Drug concentration in male albino rat preputial gland assessed as radioactivity per gram of tissue at 20 mg/kg administered as single dose via gastric gavage measured after 72 hrs by autoradiographic analysis; format: ADME, organism-based; parameters: dose 20 mg/kg, dosed compound name [14C]Sunitinib; conditions: in vivo, po
# [15] = tested on: Zone of skin; test: Drug concentration in male albino rat abdomen skin assessed as radioactivity per gram of tissue at 20 mg/kg administered as single dose via gastric gavage measured after 72 hrs by autoradiographic analysis; format: ADME, organism-based; parameters: dose 20 mg/kg, dosed compound name [14C]Sunitinib; conditions: in vivo, po
# [16] = tested on: Stomach; test: Drug concentration in female albino rat stomach assessed as radioactivity per gram of tissue at 20 mg/kg administered as single dose via gastric gavage measured after 24 hrs by autoradiographic analysis; format: ADME, organism-based; parameters: dose 20 mg/kg, dosed compound name [14C]Sunitinib; conditions: in vivo, po
# [17] = tested on: Large intestine; test: Drug concentration in female Lister Hooded pigmented rat large intestine assessed as radioactivity per gram of tissue at 20 mg/kg administered as single dose via gastric gavage measured after 24 hrs by autoradiographic analysis; format: ADME, organism-based; parameters: dose 20 mg/kg, dosed compound name [14C]Sunitinib; conditions: in vivo, po
# How it was run: (§2)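 Lister Hooded (pigmented) rats, ca 7-8 weeks old, acclimated 7 days, given [14C]sunitinib L-malate by gastric gavage at 20 mg/kg (15 mg freebase/kg, 100 µCi/kg). One male and one female killed by CO2 at 24, 72, 168 and 336 h. Carcasses frozen in solid CO2/hexane and embedded in frozen cellulose. 30 µm sagittal cryosections were freeze-dried. Tissue radioactivity measured by quantitative whole-body autoradiography against calibration standards, with background subtracted.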
# [18] = Drug concentration in female albino rat bladder assessed as radioactivity per gram of tissue at 20 mg/kg administered as single dose via gastric gavage measured after 24 hrs by autoradiographic analysis; format: ADME, organism-based, Urinary bladder; parameters: dose 20 mg/kg, dosed compound name [14C]Sunitinib; conditions: in vivo, po
# How it was run: (§3)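 Sprague Dawley (albino) rats, ca 7-8 weeks old, received a single gastric-gavage dose of [14C]sunitinib L-malate at 20 mg/kg (15 mg freebase/kg, 100 µCi/kg). One animal per sex killed by CO2 at 3, 6, 24, 72 and 168 h, then frozen in CO2/hexane. 30 µm sagittal sections were cut and freeze-dried. Radioactivity per gram quantified by whole-body autoradiography using regression against standards. LOQ 0.04–0.06 µg freebase equiv/g.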
# [19] = tested on: Brain; test: Drug concentration in female albino rat brain assessed as radioactivity per gram of tissue at 20 mg/kg administered as single dose via gastric gavage measured after 24 hrs by autoradiographic analysis; format: ADME, organism-based; parameters: dose 20 mg/kg, dosed compound name [14C]Sunitinib; conditions: in vivo, po; how it was run: as §3
# [20] = tested on: Lung; test: Drug concentration in female albino rat lung assessed as radioactivity per gram of tissue at 20 mg/kg administered as single dose via gastric gavage measured after 24 hrs by autoradiographic analysis; format: ADME, organism-based; parameters: dose 20 mg/kg, dosed compound name [14C]Sunitinib; conditions: in vivo, po; how it was run: as §1
# [21] = Drug concentration in female Lister Hooded pigmented rat lymph node assessed as radioactivity per gram of tissue at 20 mg/kg administered as single dose via gastric gavage measured after 24 hrs by autoradiographic analysis; format: ADME, organism-based; parameters: dose 20 mg/kg, dosed compound name [14C]Sunitinib; conditions: in vivo, po
# How it was run: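 Sprague Dawley (albino) and Lister Hooded (pigmented) rats, ca 7-8 weeks old, 179-310 g, acclimated 7 days. Single gavage dose of [14C]sunitinib L-malate (15 mg freebase/kg, 100 µCi/kg). One male and one female killed by CO2 per time point: albino at 3, 6, 24, 72, 168 h; pigmented at 24, 72, 168, 336 h. Carcasses frozen in solid CO2/hexane, 30 µm sagittal sections freeze-dried. Tissue radioactivity read by quantitative whole-body autoradiography against regression of standards, mean background subtracted.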
# [22] = tested on: Liver; test: Drug concentration in female Lister Hooded pigmented rat liver assessed as radioactivity per gram of tissue at 20 mg/kg administered as single dose via gastric gavage measured after 72 hrs by autoradiographic analysis; format: ADME, organism-based; parameters: dose 20 mg/kg, dosed compound name [14C]Sunitinib; conditions: in vivo, po; how it was run: as §2
# [23] = tested on: Zone of skin; test: Drug concentration in female Lister Hooded pigmented rat abdomen skin assessed as radioactivity per gram of tissue at 20 mg/kg administered as single dose via gastric gavage measured after 72 hrs by autoradiographic analysis; format: ADME, organism-based; parameters: dose 20 mg/kg, dosed compound name [14C]Sunitinib; conditions: in vivo, po
# How it was run: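 Pigmented Lister Hooded rats, 7-8 weeks old, received [14C]sunitinib L-malate by gavage at 20 mg/kg (15 mg freebase/kg, 100 µCi/kg). One rat per sex was killed by CO2 at each of 24, 72, 168 and 336 h. Carcasses were frozen in solid CO2/hexane and cut into 30 µm sagittal sections, then freeze-dried. Tissue radioactivity was quantified by whole-body autoradiography calibrated against standards by regression (LOQ 0.04–0.06 µg eq/g).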
# [24] = Drug concentration in female Lister Hooded pigmented rat eye assessed as radioactivity per gram of tissue at 20 mg/kg administered as single dose via gastric gavage measured after 336 hrs by autoradiographic analysis; format: ADME, organism-based; parameters: dose 20 mg/kg, dosed compound name [14C]Sunitinib; conditions: in vivo, po; how it was run: as §2
smiles,measurement,setting,value
CCN(CC)CCNC(=O)c1c(C)[nH]c(/[14CH]=C2\C(=O)Nc3ccc(F)cc32)c1C.O=C(O)C[C@H](O)C(=O)O,Radiolabel recovery,[1],0.26 ugequiv
same,Radiolabel recovery,[2],77%
same,Radiolabel recovery,[3],9.3%
same,Radiolabel recovery,[4],2.2%
same,Radiolabel recovery,[5],28.98 ugequiv
same,Radiolabel recovery,[6],2.27 ugequiv
same,Radiolabel recovery,[7],7.71 ugequiv
same,Radiolabel recovery,[8],0.82 ugequiv
same,Radiolabel recovery,[9],2.56 ugequiv
same,Radiolabel recovery,[10],11.1 ugequiv
same,Radiolabel recovery,[11],3.33 ugequiv
same,Radiolabel recovery,[12],0.06 ugequiv
same,Radiolabel recovery,[13],0.06 ugequiv
same,Radiolabel recovery,[14],0.13 ugequiv
same,Radiolabel recovery,[15],0.27 ugequiv
same,Radiolabel recovery,[16],1.21 ugequiv
same,Radiolabel recovery,[17],0.78 ugequiv
same,Radiolabel recovery,[18],0.54 ugequiv
same,Radiolabel recovery,[19],0.07 ugequiv
same,Radiolabel recovery,[20],1.64 ugequiv
same,Radiolabel recovery,[21],1.14 ugequiv
same,Radiolabel recovery,[22],0.32 ugequiv
same,Radiolabel recovery,[23],0.26 ugequiv
same,Radiolabel recovery,[24],56.9 ugequiv
